What was measured:
[1] = test system: Nucleic Acid; assay: Maximum number of sites; assay type: nucleic-acid assay; settings: Bos taurus
Summary of the method: (§1)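 Calf thymus DNA binding by direct fluorescence titration (excitation 310 nm, emission 540 nm) in 10 mM acetate buffer, 100 mM NaCl, pH 5.2, 20 °C. Scatchard plots gave apparent association constant Kapp and apparent binding sites per nucleotide r_app. Drug stocks 5×10^-3 M in 50% DMSO/water, diluted in buffer.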

[2] = test system: Nucleic Acid; assay: Apparent binding constant (Kapp) to DNA, by direct fluorimetric titration, at pH 5; 10e-6; assay type: nucleic-acid assay; settings: Bos taurus; summary of the method: as §1
[3] = test system: L1210; assay: In vitro cytotoxicity by growth inhibition in L1210 cells; assay type: functional; settings: Mus musculus, read-out: ID50 (the source's name)
Summary of the method: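 L1210 leukemia suspension cultures in RPMI with fetal calf serum, 37 °C, 6% CO2; 10^4 cells/mL exponential phase exposed in duplicate to drug at final 10^-5–10^-8 M for 48 h. Cells counted electronically, viability by trypan blue exclusion; ID50 (50% growth inhibition vs untreated controls) from regression of % inhibition against log dose.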

[4] = test system: Mus musculus; assay: Increase in life of span over controls, 10e5 L1210 cells per mouse of 20 g, by ip route LD0/10 ata conc of LD0/10(N); assay type: functional; set-up: unit not given here
Summary of the method: (§2)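 Random DBA/2 female mice of 20 g were inoculated ip with 10^5 L1210 leukemia cells. A single ip dose in 200 μL water was given 24 h later, at LD0/10, LD0/5 or LD0/2, with 10 mice per dose and 20 controls. Deaths were counted daily at the same hour. ILS was taken from treated versus control median survival time, and cured mice were counted.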

[5] = test system: Mus musculus; assay: Increase in life of span over controls, 10e5 L1210 cells per mouse of 20 g, by ip route LD0/10 ata conc of LD0/5(N); assay type: functional; summary of the method: as §2
[6] = test system: Mus musculus; assay: In vivo antitumor effect, expressed as the lethal dose (LD100), administered by intraperitoneal route; assay type: ADME, organism-based; settings: ip
[7] = test system: Mus musculus; assay: In vivo antitumor effect, expressed as the highest nonlethal dose (LD0), administered by intraperitoneal route; assay type: ADME, organism-based; settings: ip
[8] = test system: NIH3T3; assay: In vitro cytotoxicity by growth inhibition in NIH3T3 cells; assay type: functional; settings: Mus musculus, read-out: ID50 (the source's name)
Summary of the method: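 NIH-3T3 mouse fibroblasts in DMEM, 5% fetal calf serum, 37 °C, 6% CO2, seeded at 7.5×10^3 cells/cm²; drug added 24 h later and growth followed for three days. Trypsinized cells counted electronically; ID50 taken as 50% growth inhibition vs controls, from regression against log dose.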

[9] = test system: Mus musculus; assay: Increase in life of span over controls, 10e5 L1210 cells per mouse of 20 g, by ip route LD0/10 at a conc of LD0/2(N); assay type: functional; summary of the method: as §2
[10] = test system: Mus musculus; assay: Increase in life of span over controls, 10e5 L1210 cells per mouse of 20 g, by ip route LD0/10 at a conc of LD0/5(N); assay type: functional; summary of the method: as §2
[11] = test system: Mus musculus; assay: Increase in life of span over controls, 10e5 L1210 cells per mouse of 20 g, by ip route LD0/10 ata conc of LD0/2(N); assay type: functional; summary of the method: as §2

Compound	rapp [1]	K app [2]	IC50 [3]	ILS [4]	ILS [5]	LD100 [6]	LD0 [7]	IC50 [8]	ILS [9]	ILS [10]	ILS [11]
CCCNc1nccc2c(C)c3[nH]c4ccc(OC)cc4c3c(C)c12	0.2	2e+06 M⁻¹	100 nM	0	2	200 mg/kg	100 mg/kg	300 nM			
CCNc1nccc2c(C)c3[nH]c4ccc(OC)cc4c3c(C)c12	0.2	2.15e+06 M⁻¹	50 nM	2		90 mg/kg	70 mg/kg	300 nM	42	13	
COc1ccc2[nH]c3c(C)c4ccnc(NCC(C)C)c4c(C)c3c2c1	0.17	2.35e+06 M⁻¹	90 nM				> 200 mg/kg	300 nM			
COc1ccc2[nH]c3c(C)c4ccnc(NCCC(C)C)c4c(C)c3c2c1	0.2	3.75e+06 M⁻¹	800 nM	10	5	350 mg/kg	300 mg/kg	500 nM			
COc1ccc2[nH]c3c(C)c4ccnc(N)c4c(C)c3c2c1	0.2	1e+06 M⁻¹	100 nM	21	39	70 mg/kg	60 mg/kg				93
